ChEMBL document CHEMBL4402584, “Lead Optimization of Phthalazinone Phosphodiesterase Inhibitors as Novel Antitrypanosomal Compounds” (J Med Chem, 2020)

Columns and labels:
[1] = Metabolic stability in human microsomes assessed as compound remaining at 5 uM incubated for 30 mins by UPLC-MS/MS analysis; type: ADME, Microsome; conditions: for Stability: 0.5 h, 5 µM
In short: (§1)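 Compound at 5 µM incubated with 0.5 mg/mL male liver microsomes in potassium phosphate buffer, started with 1 mM NADPH (CYP phase I). Aliquots quenched in cold acetonitrile containing tolbutamide, centrifuged at 4 °C, supernatant analysed by LC-MS. Results given as % parent remaining relative to time 0; mean of at least two experiments; diclofenac as control.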

Trypanosoma brucei = test: Antitrypanosomal activity against Trypanosoma brucei Squib 427 assessed as reduction in parasite growth incubated for 72 hrs by resazurin dye based fluorimetric analysis; type: functional, organism-based; conditions: Squib 427, 72 h
[2] = target: T1, Class 1 phosphodiesterase PDEB1 (Trypanosoma brucei, UniProt Q8WQX9); test: Inhibition of Trypanosoma brucei PDEB1 (565 to 918 residues) expressed in Escherichia coli BL21 (DE3) using cAMP as substrate by PDELight HTS cAMP phosphodiesterase Kit based
T1 sequence (Q8WQX9 whole entry): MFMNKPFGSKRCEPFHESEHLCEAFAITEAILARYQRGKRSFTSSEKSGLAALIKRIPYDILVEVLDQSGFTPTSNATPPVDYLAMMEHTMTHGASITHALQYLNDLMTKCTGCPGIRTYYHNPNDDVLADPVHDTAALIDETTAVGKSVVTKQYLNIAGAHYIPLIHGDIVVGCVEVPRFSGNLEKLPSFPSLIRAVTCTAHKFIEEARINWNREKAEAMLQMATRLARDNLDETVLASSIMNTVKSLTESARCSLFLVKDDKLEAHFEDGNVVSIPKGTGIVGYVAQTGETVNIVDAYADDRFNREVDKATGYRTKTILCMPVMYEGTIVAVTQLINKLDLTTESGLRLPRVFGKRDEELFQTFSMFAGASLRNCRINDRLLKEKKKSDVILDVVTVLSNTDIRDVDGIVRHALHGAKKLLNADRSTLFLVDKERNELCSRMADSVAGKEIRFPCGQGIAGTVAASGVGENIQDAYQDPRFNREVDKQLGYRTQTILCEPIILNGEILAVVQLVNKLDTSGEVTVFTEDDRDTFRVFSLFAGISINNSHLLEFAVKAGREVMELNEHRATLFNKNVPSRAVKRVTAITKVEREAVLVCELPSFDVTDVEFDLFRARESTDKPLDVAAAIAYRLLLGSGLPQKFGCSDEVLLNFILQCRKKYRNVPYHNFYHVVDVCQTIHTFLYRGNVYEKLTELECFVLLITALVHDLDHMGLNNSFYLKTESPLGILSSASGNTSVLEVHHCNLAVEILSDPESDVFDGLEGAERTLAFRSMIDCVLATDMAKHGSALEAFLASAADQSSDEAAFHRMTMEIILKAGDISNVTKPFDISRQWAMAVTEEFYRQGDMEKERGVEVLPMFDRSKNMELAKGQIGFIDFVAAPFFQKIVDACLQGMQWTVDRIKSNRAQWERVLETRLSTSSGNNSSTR
In short: (§2)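 Recombinant catalytic domains, His-tag purified, then ion exchange and size exclusion, were tested with the PDELight HTS cAMP kit in stimulation buffer (50 mM Hepes, 100 mM NaCl, 10 mM MgCl2, 0.5 mM EDTA, 0.05 mg/ml BSA, pH 7.5). Dose-response curves gave Ki, expressed as pKi = −log10(Ki ÷ 1000000).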

[3] = Metabolic stability in mouse microsomes assessed as compound remaining at 5 uM incubated for 30 mins by UPLC-MS/MS analysis; type: ADME, Microsome; conditions: for Stability: 0.5 h, 5 µM; for remaining at 0.5 h, 5 µM: read-out: Stability; in short: as §1
[4] = Cytotoxicity against human MRC5 SV2 cells assessed as reduction in cell viability incubated for 72 hrs by resazurin dye based fluorimetric assay; conditions: MRC-5 SV2, 72 h
In short: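 MRC-5 SV2 fibroblasts grown in Earl's MEM with 5% FBSi, L-glutamine and bicarbonate; 1×10^4 cells/well treated 72 h at 37 °C, 5% CO2; resazurin viability read fluorimetrically (ex 550, em 590 nm). Five 4-fold dilutions from a 64 µM top concentration; IC50 derived from % viability reduction vs untreated wells; tamoxifen as reference.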

[5] = target: 3',5'-cyclic-AMP phosphodiesterase 4D (Homo sapiens, UniProt Q08499); test: Inhibition of human PDE4D2 expressed in Escherichia coli BL21 (DE3) using cAMP as substrate by PDELight HTS cAMP phosphodiesterase Kit based; in short: as §2
3',5'-cyclic-AMP phosphodiesterase 4D, sequence (Q08499 whole entry): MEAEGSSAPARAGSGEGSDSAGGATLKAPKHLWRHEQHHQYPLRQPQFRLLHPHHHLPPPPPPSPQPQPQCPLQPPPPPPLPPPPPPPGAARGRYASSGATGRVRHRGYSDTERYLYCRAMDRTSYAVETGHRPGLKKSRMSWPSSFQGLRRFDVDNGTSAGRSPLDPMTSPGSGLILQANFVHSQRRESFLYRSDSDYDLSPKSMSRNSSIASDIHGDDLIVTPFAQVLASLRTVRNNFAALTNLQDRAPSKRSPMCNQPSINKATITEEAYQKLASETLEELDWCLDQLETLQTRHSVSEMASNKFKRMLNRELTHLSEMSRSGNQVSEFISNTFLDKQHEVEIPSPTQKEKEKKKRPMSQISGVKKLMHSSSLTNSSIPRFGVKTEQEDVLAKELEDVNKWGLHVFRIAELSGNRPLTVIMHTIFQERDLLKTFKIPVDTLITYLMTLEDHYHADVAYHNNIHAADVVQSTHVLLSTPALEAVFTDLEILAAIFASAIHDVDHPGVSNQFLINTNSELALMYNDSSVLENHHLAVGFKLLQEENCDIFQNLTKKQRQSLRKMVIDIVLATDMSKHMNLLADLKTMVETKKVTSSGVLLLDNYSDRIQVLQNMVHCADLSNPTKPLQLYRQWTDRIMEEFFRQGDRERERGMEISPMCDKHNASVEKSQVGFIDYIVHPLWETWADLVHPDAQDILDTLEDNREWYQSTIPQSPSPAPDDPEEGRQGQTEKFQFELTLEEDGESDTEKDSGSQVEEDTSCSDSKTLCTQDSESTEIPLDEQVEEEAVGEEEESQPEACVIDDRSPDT

| SMILES | Stability [1] | IC50 (Trypanosoma brucei) [nM] | Ki [2] [nM] | Stability [3] | Ki [5] [nM] | remaining at 0.5 h, 5 µM ([1]; read-out: Stability) [%] | remaining at 0.5 h, 5 µM [3] [%] | IC50 [4] [nM] |
| --- | --- | --- | --- | --- | --- | --- | --- | --- |
| COc1ccc(C2=NN(C3CN(C(=O)CN4C(=O)CC5(CCCCC5)CC4=O)C3)C(=O)[C@@H]3CC=CC[C@H]23)cc1OC | Stable | 1150 | 91.2 | Stable | 0.851 | – | – | 64600 |
| O=C(CN1C(=O)CC2(CCCCC2)CC1=O)N1CCC(N2N=C(c3ccc(F)c(F)c3)[C@H]3CC=CC[C@H]3C2=O)CC1 (relative stereo) | Stable | 33100 | > 4570 | Stable | – | – | – | 64600 |
| COc1ccc(C2=NN(C3CCN(C(=O)CN4C(=O)CC5(CCCCC5)CC4=O)CC3)C(=O)[C@@H]3CC=CC[C@H]23)cc1OC | Stable | 479 | 30.9 | Stable | 0.155 | – | – | 31600 |
| O=C(CN1C(=O)CC2(CCCCC2)CC1=O)N1CCC(N2N=C(c3ccc(F)c(F)c3)[C@H]3CCCC[C@H]3C2=O)CC1 | Stable | 7590 | > 6920 | Stable | – | – | – | 64600 |
| CC1(C)CC(=O)N(CC(=O)N2CCC(N3N=C(c4ccc(OC(F)F)c(OC(F)F)c4)[C@H]4CC=CC[C@H]4C3=O)CC2)C(=O)C1 | – | 1000 | 407 | – | 0.302 | – | – | 64600 |
| COc1ccc(C2=NN(C3CCN(C(=O)CN4C(=O)CC(C)C4=O)CC3)C(=O)[C@@H]3CC=CC[C@H]23)cc1OC (stereo partly drawn) | – | 1820 | 75.9 | – | 0.17 | – | – | 64600 |
| COc1ccc(C2=NN(C3CCN(C(=O)CN4C(=O)CC(C)(C)CC4=O)CC3)C(=O)[C@@H]3CCCC[C@H]23)cc1OC | Stable | 1950 | 85.1 | Stable | 0.162 | – | – | 56200 |
| COc1ccc(C2=NN(C3CCN(C(=O)CN4C(=O)CCC4=O)CC3)C(=O)[C@@H]3CC=CC[C@H]23)cc1OC | – | 1860 | 20.9 | – | 0.0617 | 89 | 43 | 64600 |
| COc1ccc(C2=NN(C3CN(c4nc(N)nc5sccc45)C3)C(=O)[C@@H]3CC=CC[C@H]23)cc1OC | – | 7760 | 275 | – | 1.17 | – | – | 64600 |
| COc1ccc(C2=NN(C3CCN(c4nc(N)nc5sccc45)CC3)C(=O)[C@@H]3CCCC[C@H]23)cc1OC | – | 955 | 93.3 | – | 0.661 | – | – | 28800 |
| COc1ccc(C2=NN(C3CN(C(=O)CN4C(=O)CC(C)(C)CC4=O)C3)C(=O)[C@@H]3CC=CC[C@H]23)cc1OC | – | 1820 | 102 | – | 0.389 | – | – | 64600 |
| COc1ccc(C2=NN(C3CCN(C(=O)CN4C(=O)CC(C)(C)CC4=O)CC3)C(=O)[C@@H]3CC=CC[C@H]23)cc1OC | Stable | 447 | 43.7 | – | 0.123 | – | 6.7 | 44700 |
| CC1(C)CC(=O)N(CC(=O)N2CCC(N3N=C(c4ccc(OC(F)F)c(OC(F)F)c4)[C@H]4CCCC[C@H]4C3=O)CC2)C(=O)C1 | Stable | 6460 | > 1580 | Stable | – | – | – | 64600 |

The next lines start with results.

| Stability [1] | IC50 (Trypanosoma brucei) [nM] | Ki [2] [nM] | Stability [3] | Ki [5] [nM] | remaining at 0.5 h, 5 µM ([1]; read-out: Stability) [%] | remaining at 0.5 h, 5 µM [3] [%] | SMILES | IC50 [4] [nM] |
| --- | --- | --- | --- | --- | --- | --- | --- | --- |
| Stable | 2090 | > 9330 | Stable | – | – | – | Nc1nc(N2CCC(N3N=C(c4ccc(F)cc4)[C@H]4CC=CC[C@H]4C3=O)CC2)c2ccsc2n1 (relative stereo) | 64600 |
| Stable | 13200 | > 5620 | Stable | – | – | – | O=C1[C@@H]2CC=CC[C@@H]2C(c2ccc(F)c(F)c2)=NN1C1CCN(c2ncnc3ccsc23)CC1 | 38000 |
| Stable | 6760 | > 2140 | Stable | – | – | – | O=C1[C@@H]2CC=CC[C@@H]2C(c2ccc(OC(F)F)c(OC(F)F)c2)=NN1C1CCN(c2ncnc3ccsc23)CC1 | 64600 |
| – | 15100 | 288 | – | 0.562 | – | – | COc1ccc(C2=NN(C3CN(c4ncnc5ccsc45)C3)C(=O)[C@@H]3CC=CC[C@H]23)cc1OC | 64600 |
| Stable | 1780 | 339 | Stable | 0.676 | – | – | COc1ccc(C2=NN(C3CCN(c4nc(N)c5sccc5n4)CC3)C(=O)[C@@H]3CC=CC[C@H]23)cc1OC | 64600 |
| Stable | 1910 | > 8320 | Stable | – | – | – | Nc1nc(N2CCC(N3N=C(c4ccc(F)c(F)c4)[C@H]4CC=CC[C@H]4C3=O)CC2)c2ccsc2n1 (relative stereo) | 64600 |
| – | 2290 | 692 | – | 2.57 | – | – | COc1ccc(C2=NN(C3CCN(c4ncc5sccc5n4)CC3)C(=O)[C@@H]3CC=CC[C@H]23)cc1OC | 64600 |
| – | 871 | 646 | – | 2.45 | – | – | COc1ccc(C2=NN(C3CCN(c4nc(N)c5ccccc5n4)CC3)C(=O)[C@@H]3CC=CC[C@H]23)cc1OC | 7410 |
| – | 3630 | 257 | – | 0.513 | – | – | COc1ccc(C2=NN(C3CCN(c4ccnc(N)n4)CC3)C(=O)[C@@H]3CC=CC[C@H]23)cc1OC | 3890 |
| – | 1700 | 105 | – | 0.871 | – | – | COc1ccc(C2=NN(C3CCN(c4nc(N)nc5[nH]cnc45)CC3)C(=O)[C@@H]3CC=CC[C@H]23)cc1OC | 17800 |
| – | 1860 | 110 | – | 0.316 | – | – | COc1ccc(C2=NN(C3CCN(c4nccc(N)n4)CC3)C(=O)[C@@H]3CC=CC[C@H]23)cc1OC | 17400 |
| – | 5130 | 891 | – | 63.1 | – | – | O=C1[C@@H]2CC=CC[C@@H]2C(c2ccc(O)c(O)c2)=NN1C1CCN(c2ncnc3ccsc23)CC1 | 25100 |
| – | 372 | 66.1 | – | 0.234 | – | – | COc1ccc(C2=NN(C3CCN(c4ncnc5ccsc45)CC3)C(=O)[C@@H]3CC=CC[C@H]23)cc1OC | 7240 |
